This is a sample that favours compounds with a hit; in the whole collection about 1.2% have one here.
procasp7 counter: procaspase-7 activators, primary screen, counter-screen for procaspase-3 activator project, biochemical, absorbance, HTS, human; AID 463210, 2010; recombinant procaspase-7, Ac-DEVD-pNA absorbance 405 nm; D23A/D198A/D206A triple mutant, cannot self-cleave; scale: DMSO 0, 5 µM enzyme 100; activation, % at 8.5 µM; 330,000 compounds, 0.093% hits; Caspase-7 (Homo sapiens), P55210;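 active = percent activation above the screen-wide mean plus 3 SD, cut at about 25% in these data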
Target sequence (P55210 whole entry D23A/D198A/D206A): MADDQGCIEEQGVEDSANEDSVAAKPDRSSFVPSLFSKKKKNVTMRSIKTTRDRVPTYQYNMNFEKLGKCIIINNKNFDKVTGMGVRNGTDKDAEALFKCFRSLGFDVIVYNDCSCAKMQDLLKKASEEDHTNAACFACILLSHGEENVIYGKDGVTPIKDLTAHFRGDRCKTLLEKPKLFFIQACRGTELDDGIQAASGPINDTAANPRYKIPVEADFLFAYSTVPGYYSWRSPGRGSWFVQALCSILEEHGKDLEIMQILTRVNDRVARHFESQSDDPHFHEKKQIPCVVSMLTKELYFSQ
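System: Uncleavable procaspase-7 mutant enzyme; Amount: 2 µM procaspase-7 mutant as dispensed; Schedule: 1 h compound preincubation, 2 h substrate cleavage, 25 °C; Measured by: 405 nm absorbance of p-nitroaniline; Evaluation: percent activation from buffer-corrected 0–120 min absorbance change; Control set: low DMSO alone, high DMSO plus 5 µM PC-7.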
ASAP1 GAP inh: inhibitors of human ASAP1 ArfGAP activity, primary screen, biochemical, fluorescence polarization | Arf-GAP with SH3 domain, ANK repeat and PH domain-containing protein 1 (Homo sapiens), … | ASAP1-stimulated ARF1 GTP hydrolysis, GDP FP detection | inhibition, % at 16.5 µM | 360,000 compounds, 0.19% hits | AID 624377, 2012; in the data active = inhibition above about 25%;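 also: 0% = vehicle with enzyme and substrate and 100% = no enzyme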
Yeast superoxide: reduction of superoxide in aged yeast, primary screen, HTS | S. cerevisiae aged cells, superoxide DHE fluorescence; hits give low values | superoxide response (% of plate mean), % at 10 µM | 330,000 compounds, 0.18% hits | AID 2690, 2010;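 active = superoxide response under a set limit, about three screen SD below normal, cut at about 65% in these data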;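 also: yeast aged for seven days with compound at 30 °C before DHE staining; 100% = average MFI of all compound-treated wells on the plate with controls excluded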
LANA-H2A inh: blockers of LANA interaction with H2A/H2B – biochemical, FP readout, HTS, primary screen | inhibition, % (no concentration beside the values) | 320,000 compounds, 0.6% hits | Protein LANA1 (Human herpesvirus 8 type P (isolate GK18)), Q9QR71 | cell-free LANA-H2A/H2B peptide, fluorescence polarization | AID 2629, 2010; in the data active = inhibition mostly above about 10%, no sharp cut-off; inactive = mostly below about 6.7%
procasp3 activ: activators of human procaspase-3 D3A mutant, primary screen, biochemical, absorbance, PC-3 D3A mutant, single concentration. 330,000 compounds, 0.11% hits. recombinant procaspase-3 D3A, Ac-DEVD-pNA absorbance 405 nm. AID 463141, 2010. activation, % at 8.5 µM;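 active = activation above the mean of all tested compounds plus 3 SD, cut at about 21% in these data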;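 also: 0% = DMSO alone and 100% = DMSO wells spiked with extra 5 µM PC-3 D3A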
Target sequence (P42574 whole entry D9A/D28A/D175A): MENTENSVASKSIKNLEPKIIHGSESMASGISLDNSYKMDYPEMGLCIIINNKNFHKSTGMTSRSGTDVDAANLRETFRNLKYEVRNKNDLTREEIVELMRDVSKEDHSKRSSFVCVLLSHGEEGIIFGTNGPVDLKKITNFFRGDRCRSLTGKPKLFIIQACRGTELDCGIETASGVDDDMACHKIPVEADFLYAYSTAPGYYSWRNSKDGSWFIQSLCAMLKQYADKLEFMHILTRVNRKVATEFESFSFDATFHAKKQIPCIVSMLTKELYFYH
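Assay system – Procaspase-3 D3A mutant, all three cleavage aspartates alanine · Controls – DMSO-only low control, 5 µM PC-3 D3A high control · Schedule – 1 h compound preincubation, 2 h substrate hydrolysis at 25 °C · Signal – 405 nm absorbance of p-nitroaniline, reads at 0 and 120 min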
ARFGAP1 inh: inhibitors of rat ARFGAP1 GAP activity, primary screen, biochemical, fluorescence polarization, GDP tracer. Arfgap1-stimulated ARF1 GTP hydrolysis, GDP FP detection. AID 651572, 2012. 360,000 compounds, 0.26% hits. ADP-ribosylation factor GTPase-activating protein 1 (Rattus norvegicus), Q62848. inhibition, % at 16.5 µM;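 active = inhibition above a per-plate limit, mean inhibition of low control wells plus 3 SD, cut at about 25% in these data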;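 also: 0% = DMSO wells with enzyme and 100% = wells lacking Arfgap1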
Target sequence (Q62848 1-136 limits assumed): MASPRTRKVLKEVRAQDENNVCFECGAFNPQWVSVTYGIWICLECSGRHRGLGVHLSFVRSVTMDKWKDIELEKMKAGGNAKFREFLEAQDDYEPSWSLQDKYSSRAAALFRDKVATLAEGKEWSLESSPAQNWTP
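Material – truncated rat Arfgap1 GAP domain · Buffer or medium – HEPES-based buffer, pH 7.5 · Reagent – human ARF1(Δ1-17)-GTP substrate · Dosing – 16.5 µM single point, 1.26% DMSO · Schedule – GTP hydrolysis reaction 2 h at 25 °C · Technique – GDP detection by fluorescence polarization · Benchmarks – No-Arfgap1 wells (100%) versus DMSO full-reaction wells (0%) · Repeats – single replicate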
PC3 dual counter: procaspase-3 activators, counter-screen for dual procaspase-3/7 activator project, biochemical, absorbance, PC-3 D3A mutant, human; shares compounds with procasp7 counter; recombinant PC-3 D3A, Ac-DEVD-pNA absorbance 405 nm; aspartates 9, 28, 175 changed to alanine; 100% = enzyme control; activation, % at 8.5 µM; 290 tested, under 10 active;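 active = mean percent activation across triplicates above a set limit taken from the earlier primary procaspase-3 screen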;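 also: 0% = DMSO wells and 100% = DMSO wells with 5 µM added PC-3 D3A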
PC7 dual conf: activation of procaspase-7 enzyme – biochemical, absorbance, human, dual procaspase-3/-7 activator project, confirmation | 290 tested, under 10 active | shares compounds with procasp7 counter | recombinant procaspase-7, Ac-DEVD-pNA absorbance 405 nm; D23A/D198A/D206A mutant that cannot self-cleave | AID 493115, 2011 | activation, % at 8.5 µM;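 active = mean activation above a set limit carried over from the earlier primary screen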;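 also: 0% = DMSO only and 100% = DMSO with added 5 µM PC-7 enzyme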
ASAP1 GAP conf: ASAP1 GAP activity inhibitors, confirmation, biochemical, fluorescence polarization, human, triplicate; 620 compounds, 37% hits; inhibition, % at 16.5 µM; ASAP1-stimulated Arf1 GTPase, GDP fluorescence polarization; AID 624431, 2012; shares compounds with ASAP1 GAP inh;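 active = mean inhibition over triplicates exceeds the hit threshold derived for the earlier primary screening run, cut at about 25% in these data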
The depositor's hits bear a star.

Results for C[C@@H]1C(c2cccc(Cl)c2)=NN(c2ccc(Br)cc2)[C@H]1C(=O)N1CCOC1=O ?
procasp7 counter: 29*; Yeast superoxide: 92; procasp3 activ: 22*; PC3 dual counter: -30; PC7 dual conf: -36

How did COc1ccc(C2CC(c3ccccc3F)=NN2c2ccc(S(N)(=O)=O)cc2)cc1 (stereo not drawn) do in these assays?
procasp7 counter: 35*; ASAP1 GAP inh: 0; Yeast superoxide: 108; procasp3 activ: 34*; ARFGAP1 inh: 2; PC3 dual counter: -29; PC7 dual conf: -34

Results for Cc1cc(C)c(C#N)c(SCc2ccccc2)n1 ?
procasp7 counter: 10; ASAP1 GAP inh: 6; Yeast superoxide: 122; LANA-H2A inh: -1; procasp3 activ: -3; ARFGAP1 inh: -2

What do the screens show for `COc1ccc(C2C3=C(CC(C)(C)CC3=O)Nc3c2c(=O)n(C)c(=O)n3C)cc1OC` (stereo not drawn)?
procasp7 counter: 27*; ASAP1 GAP inh: -6; Yeast superoxide: 99; LANA-H2A inh: 0; procasp3 activ: 6; ARFGAP1 inh: -7; PC3 dual counter: -28; PC7 dual conf: -24

Results for Cc1cc(OC(=O)c2ccccc2Cl)c([N+](=O)[O-])c(=O)[nH]1 ?
procasp7 counter: -3; ASAP1 GAP inh: 1; Yeast superoxide: 92; LANA-H2A inh: 3; procasp3 activ: -3; ARFGAP1 inh: -4

Results for CCOC(=O)c1sc(N(Cc2ccccc2)C(=O)COC(=O)c2ccc(O)cc2)nc1C ?
procasp7 counter: 2; ASAP1 GAP inh: 26*; Yeast superoxide: 101; LANA-H2A inh: -5; procasp3 activ: -1; ARFGAP1 inh: 16; ASAP1 GAP conf: 21

Results for COc1ccc(/C=N/NC(=O)c2cc(=O)[nH]c3ccccc23)cc1OC ?
procasp7 counter: 15; ASAP1 GAP inh: 4; Yeast superoxide: 108; LANA-H2A inh: -3; procasp3 activ: 4; ARFGAP1 inh: -10

What do the screens show for `O=C(Nc1ccc2c(c1)OCCO2)C(c1ccc(C(F)(F)F)cc1)n1c(=O)c(-c2cc3ccccc3[nH]2)nc2ccccc21` (stereo not drawn)?
ASAP1 GAP inh: 7; ARFGAP1 inh: 10

Results for CCCCNC(=O)C1(C)CCC(=O)N1CCCn1ccnc1 (stereo not drawn) ?
ASAP1 GAP inh: -5; ARFGAP1 inh: -3

Results for O=C(Nc1ccc2c(c1)OCCO2)c1coc2ccccc2c1=O ?
procasp7 counter: 36*; ASAP1 GAP inh: -6; Yeast superoxide: 93; LANA-H2A inh: -5; procasp3 activ: 8; ARFGAP1 inh: 9; PC3 dual counter: 8; PC7 dual conf: 0

What do the screens show for `COc1ccc(Br)cc1S(=O)(=O)N1CCCc2ccccc21`?
procasp7 counter: -16; ASAP1 GAP inh: 0; Yeast superoxide: 93; LANA-H2A inh: -3; procasp3 activ: 11; ARFGAP1 inh: -3

What do the screens show for `O=C1C=C(Nc2ccc(F)cc2)c2ccccc2C1=O`?
procasp7 counter: 7; ASAP1 GAP inh: -1; Yeast superoxide: 142; LANA-H2A inh: 6; procasp3 activ: 1; ARFGAP1 inh: 4

How did O=C(NC12CC3CC(CC(C3)C1)C2)c1ccccc1 do in these assays?
procasp7 counter: 12; ASAP1 GAP inh: 1; Yeast superoxide: 103; LANA-H2A inh: 2; procasp3 activ: -1; ARFGAP1 inh: -10

How did COc1cccc(CN(C)[C@H]2C[C@H]3c4[nH]c5ccccc5c4CCN3C[C@H]2[C@H](C)O)c1OC do in these assays?
ASAP1 GAP inh: -6; ARFGAP1 inh: 10

Results for COc1ccc([N+](=O)[O-])cc1N(CC(=O)NCC1CCCO1)S(C)(=O)=O (stereo not drawn) ?
procasp7 counter: -1; ASAP1 GAP inh: -14; Yeast superoxide: 106; LANA-H2A inh: 2; procasp3 activ: 0; ARFGAP1 inh: -3

What do the screens show for `COc1cc2sc3ccc(C#Cc4ccccn4)cc3c(=O)c2cc1OC`?
procasp7 counter: -2; ASAP1 GAP inh: 31*; Yeast superoxide: 105; LANA-H2A inh: -1; procasp3 activ: -6; ARFGAP1 inh: 12; ASAP1 GAP conf: 28*

Results for O=C(NN=Cc1ccc2c(c1)OCO2)C1CC1 ?
ASAP1 GAP inh: 0; ARFGAP1 inh: -3

What do the screens show for `Nc1c(S(=O)(=O)c2cccs2)c2nc3ccccc3nc2n1Cc1ccccc1`?
procasp7 counter: 55*; ASAP1 GAP inh: 26*; Yeast superoxide: 100; LANA-H2A inh: 6; procasp3 activ: 44*; ARFGAP1 inh: 16; PC3 dual counter: -29; PC7 dual conf: -36; ASAP1 GAP conf: 8

Results for COc1ccc2c(c1OC)C(=O)OC2CC(=O)c1ccc(N(C)C)cc1 (stereo not drawn) ?
procasp7 counter: 41*; ASAP1 GAP inh: 1; Yeast superoxide: 96; LANA-H2A inh: -2; procasp3 activ: 44*; ARFGAP1 inh: -4; PC3 dual counter: 41*; PC7 dual conf: 30*

Results for COc1ccc(CC(=O)Nc2nn(C)c3nc4c(C)cccc4cc23)cc1 ?
procasp7 counter: 40*; ASAP1 GAP inh: 0; Yeast superoxide: 104; LANA-H2A inh: 1; procasp3 activ: 23*; ARFGAP1 inh: 4; PC3 dual counter: -30; PC7 dual conf: -35
